Screening data (PubChem)
This is a sample that favours compounds with a hit; in the whole collection about 2.2% have one here.
Exocytosis inh – lytic granule exocytosis inhibition. TALL-104 LAMP-1 surface exposure, flow cytometry; cells stimulated with thapsigargin and PMA. inhibition, % at 10 µM. 360,000 tested, 0.66% active;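 active = inhibition above about 55%, limit read from the data; inconclusive = no clear call, values can overlap the other calls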
CSN deneddyl inh – blocks human CSN-mediated cullin deneddylation; Q92905; Purified CSN, SCF-Nedd8-OG deneddylation, fluorescence polarization; inhibition, % at 12.5 µM; 360,000 tested, 0.38% active; AID 651999;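 active = pattern-corrected inhibition above about 35%, with an unprinted fluorescence ratio check between 0.5 and 1.5, limit read from the data, passing the limit was not always enough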;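 also: 0% = enzyme with substrate and 100% = substrate without enzyme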
Target sequence (Q92905 whole entry, looked up, one chain of several): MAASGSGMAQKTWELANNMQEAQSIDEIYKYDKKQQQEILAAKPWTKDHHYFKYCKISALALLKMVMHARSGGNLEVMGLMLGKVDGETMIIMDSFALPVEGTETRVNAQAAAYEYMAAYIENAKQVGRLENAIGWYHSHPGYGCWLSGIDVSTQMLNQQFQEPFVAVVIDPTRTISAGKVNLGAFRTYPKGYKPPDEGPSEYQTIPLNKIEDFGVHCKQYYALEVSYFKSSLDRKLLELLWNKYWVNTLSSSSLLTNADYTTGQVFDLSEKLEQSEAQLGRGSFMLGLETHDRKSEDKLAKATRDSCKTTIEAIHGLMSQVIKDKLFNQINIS
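Detection – fluorescence polarization · System – HEK293T-derived human Csn5 enzyme · Controls – substrate-only high control, full reaction low control · Timing – 90 min, room temperature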
Myeloid diff MLP – myeloid differentiation induction | ER-HoxA9 myeloid progenitors, lysozyme-GFP differentiation, flow cytometry | calls only at 10 µM | 360,000 tested, 1% active;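 active = normalized GFP-positive differentiation at or above the plate's own cutoff, the solvent-only control mean plus 3 SD; inconclusive = no clear call, values can overlap the other calls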;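 also: cells exposed to compound for four days before flow analysis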
HNF4A DNA FP – change in binding of human HNF4 alpha to DNA; 360,000 tested, 0.3% active; activity change, % at 10 µM; HNF4a-FITC DNA binding, fluorescence polarization, 1 h; in the data active = activity change above about 30%, passing the limit was not always enough
Myeloid diff CP1 – promotes myeloid progenitor differentiation; ER-HoxA9 myeloid progenitors, GFP/Mac1 double-positive flow; shares compounds with Myeloid diff MLP; calls only; 2,300 tested, 2% active;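 active = share of green or green-and-red cells above 9 and 9% in run 1 or 4 and 3% in run 2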
GFP autofluor – compound fluorescence in myeloid differentiation counter-screen | shares compounds with Myeloid diff MLP | ER-HoxA9 myeloid progenitors, no estrogen, GFP autofluorescence flow cytometry; vehicle wells 0%, positive control 100% | fluorescence response, % (concentration not given with the values) | 2,300 tested, 7.4% active | AID 651707;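 active = over 5% cells positive for green fluorescent reporter, or over 2% positive for both it and APC stain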;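 also: range taken on the double positive population between DMSO and positive control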
* hit, by the source's call; i = inactive; ? = inconclusive; · = not tested or not shown; + = active, no number.

SMILES	Exocytosis inh	CSN deneddyl inh	Myeloid diff MLP	HNF4A DNA FP	Myeloid diff CP1	GFP autofluor
CCN1CCN(S(=O)(=O)c2ccc(Cl)c(C(=O)N(C)Cc3ccco3)c2)CC1	-3	0	i	2	·	·
COc1cccc(CN(C)C(=O)CNC(=O)c2ccc(-c3ccccc3)cc2)c1OC	-8	1	i	2	·	·
CCOC(=O)c1ccccc1NC(=O)COC(=O)C1CCN(S(=O)(=O)c2ccccc2C(=O)OC)CC1	11	5	i	1	·	·
O=C(COC(=O)c1ccc(O)cc1O)Nc1cc(-c2ccccc2)nn1-c1ccccc1	0	-6	i	3	·	·
O=C(NNC(=O)C12CC3CC(CC(C3)C1)C2)c1ccccc1[N+](=O)[O-]	1	1	i	-2	i	0
CCn1c(=NC(=O)CCS(=O)(=O)c2ccccc2)sc2cccc(OC)c21	17	-1	?	-3	·	·
CN1C(=O)/C(=C/c2ccc(OCc3ccc(F)cc3)cc2)NC1=S	11	-4	i	11	·	·
O=C(NCc1ccccn1)[C@@H]1CCCN1C(=O)[C@@H]1CCCN1C(=O)c1cccc(Cl)c1	-9	-3	i	-5	i	0
CC1CC(C)CN(S(=O)(=O)c2cccc3cccnc23)C1 (centres undefined)	-4	-2	i	0	·	·
Oc1c(C=Nc2cccnc2)sc2ccccc12	-3	9	i	14	·	·
CCCC(=O)Nc1cc(-c2nc3ncccc3o2)ccc1C	-1	5	·	2	i	0
CN(C)/C=C1/Sc2ccccc2C1=O	-2	-2	i	2	·	·
O=C(Nc1ccccc1Oc1ccccc1)c1cccs1	0	-3	i	-1	·	·
COc1ccccc1NC(=O)Cn1ccn(-c2cccc3ccccc23)c(=O)c1=O	-6	3	i	1	·	·
COc1cc(/C=C(\NC(C)=O)C(=O)NC(C)(C)C)ccc1OC(C)=O	0	-5	i	3	·	·
CCOc1ccc(Cc2nnc(SCC(=O)Nc3c(C)cccc3C)[nH]c2=O)cc1	-3	1	i	-5	·	·
O=C(CCN1C(=O)c2ccccc2S1(=O)=O)Nc1ccc2c(c1)OCCO2	8	-2	i	2	i	0
Cc1cc(C(=O)NC2CCCc3c2cnn3-c2cccc(C)c2C)n(C)n1 (centres undefined)	16	2	+	1	i	0
COc1ccc(S(=O)(=O)N(C)C[C@H]2Oc3ccc(NS(=O)(=O)c4ccccc4)cc3C(=O)N([C@H](C)CO)C[C@@H]2C)cc1	-3	-2	i	-5	·	·
CCC(C)[C@H](NC(=O)[C@@H]1CSC2c3ccccc3C(=O)N21)C(=O)NCc1ccco1 (some centres undefined)	-10	4	i	-2	·	·
CCOC(=O)c1c(NC(=O)C2COc3ccccc3O2)sc2c1CC(C)(C)NC2(C)C (centres undefined)	9	-6	i	-2	·	·
CCOc1cc(C(=O)Nc2ccc(C)cc2O)ccc1OCC(=O)N1CCOCC1	-10	3	+	5	i	2
Cc1ccc(C(=O)NCCCNC(=O)Cc2ccc(Cl)cc2)cn1	-4	0	i	-3	·	·
COc1cc(Br)cc(Br)c1OCC(=O)N/N=C/c1c(C)n(C)n(-c2ccccc2)c1=O	6	-3	i	1	·	·
CCOC(=O)C1CCN(Cc2ccc(OC)c(C)c2OC)CC1	-5	-1	i	2	·	·
SMILES	Exocytosis inh	CSN deneddyl inh	Myeloid diff MLP	HNF4A DNA FP	Myeloid diff CP1	GFP autofluor
COc1ccc(NS(=O)(=O)c2ccc(C(=O)N(C)Cc3ccc(C)o3)cc2)cc1	4	-2	i	-1	·	·
Cc1cccc([C@@H]2[C@@H]3C(=O)N(Cc4ccccc4)C(=O)[C@@H]3[C@]3(Cc4ccccc4)C(=O)N(c4ccc(C(F)(F)F)cc4)C(=O)N23)c1	2	-4	i	-6	·	·
CCc1ccccc1NC(=O)Cc1ccc(-n2cccc2)cc1	1	-4	i	0	·	·
CCOC(=O)c1cc2sccc2n1CC(=O)N1CCCc2ccccc21	1	1	+	-1	i	0
Cc1ccccc1OC1CCN(C(=O)C2CCC(=O)N(C3CCCC3)C2)CC1 (centres undefined)	5	-2	i	2	·	·
O=C(NCCN1CCOCC1)c1cc2sccc2n1Cc1ccc(F)cc1	1	-1	i	-1	·	·
N=c1c2c(n(Cc3ccccc3)c3c1CCC3)CCC2	-3	4	+	2	i	0
CC(C)(C)c1cc(Cl)c(O)c(NC(=S)NC(=O)c2cccnc2)c1	-2	16	+	8	i	0
CCNC(=O)C1CCCN(Cc2ccc(C(=O)OCC)cc2)CC1 (centres undefined)	-2	-5	i	4	·	·
O=c1[nH][nH]cc1C=Nc1ccccc1O	4	-2	+	5	+	0
COCC(=O)N(C)C[C@H]1Oc2ncc(C#C[C@H](C)O)cc2C(=O)N([C@@H](C)CO)C[C@H]1C	2	-7	+	8	i	0
CC(NC(=O)C1CCN(S(=O)(=O)c2ccc3c(c2)NC(=O)CO3)CC1)c1ccccc1 (centres undefined)	-26	3	i	4	·	·
Cc1ccc(-c2noc(CN(C(=O)CCN3C(=O)c4ccccc4C3=O)C(C)C)n2)cc1	-1	-12	+	-3	i	0
O=C(CNS(=O)(=O)c1ccc(Br)cc1)N1CCN(Cc2ccccc2)CC1	-4	2	i	-1	·	·
O=C(O)c1cccc(S(=O)(=O)NCCc2ccccc2)c1	0	-3	i	-1	·	·
O=C(/C=C\Nc1ccc2c(c1)OCO2)c1cccs1	1	2	i	6	·	·
CCc1ccc(C(=O)Cc2cc3cccc(OC)c3oc2=O)cc1	-9	1	i	-2	·	·
COc1ccc(-n2nc(C(=O)Nc3ccc4c(c3)OCO4)c3c4ccccc4n(C)c3c2=O)cc1	0	-2	i	-3	·	·
CC(C)c1nc(SCC(=O)N2CCCC2)c2c(=O)n(C)c(=O)n(C)c2n1	2	2	+	1	i	0
Cc1cc2c3c(c1C)C1(C(=O)N3C(C)(C)CC2C)C(C#N)=C(N)Oc2n[nH]c(C)c21 (centres undefined)	-3	4	+	3	i	0
CCN1CCN(CCCNC(=O)c2ccc(/C=C3/Oc4ccccc4N(Cc4cccc(C)c4)C3=O)cc2)CC1	46	-1	i	8	·	·
CCCN1C(=O)c2ccccc2NC1c1cc(OC)c(OC)c(OC)c1 (centres undefined)	2	1	i	-3	·	·
COc1cc2c(cc1N/C=C(\C#N)c1nc(-c3ccc(F)cc3)cs1)oc1ccccc12	-2	0	+	12	i	7.2*
